ChEMBL document CHEMBL4190364, “Design, synthesis and anti-HIV evaluation of novel diarylpyridine derivatives as potent HIV-1 NNRTIs” (Eur J Med Chem, 2017)

Assays:
[1] = system: Human immunodeficiency virus 1; test: Antiviral activity against HIV1 3B infected in human MT4 cells assessed as inhibition of virus-induced cytopathogenicity by measuring virus-induced syncytium formation by MTT assay; format: functional, organism-based; settings: Human immunodeficiency virus 1, 3B
Method in brief: (§1)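 MT-4 cells, exponentially growing, spun 5 min at 220 g and resuspended at 6×10^5 cells/mL. Infected with virus stock at 100-300 CCID₅₀ (HIV-1 IIIB or HIV-2 ROD). Serial fivefold compound dilutions were tested in triplicate wells. Viability was read by MTT after 5 days at 540 and 690 nm, using the median OD of three wells.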

[2] = system: Human immunodeficiency virus 2; test: Antiviral activity against HIV2 ROD infected in human MT4 cells assessed as inhibition of virus-induced cytopathogenicity by measuring virus-induced syncytium formation by MTT assay; format: functional, organism-based; settings: Human immunodeficiency virus 2, ISOLATE ROD
Method in brief: as §1, with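 “three wells. EC₅₀ was taken as 50% inhibition of virus-induced syncytium formation.” for “three wells.”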

[3] = system: Human immunodeficiency virus 1; test: Antiviral activity against HIV1 RES056 expressing reverse transcriptase K103N/Y181C double mutant infected in human MT4 cells assessed as inhibition of virus-induced cytopathogenicity by measuring virus-induced syncytium formation by MTT assay; format: functional, organism-based; settings: Human immunodeficiency virus 1, RES056, MT4
Method in brief: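 MT-4 cells (exponentially growing, spun 5 min at 220 g, resuspended at 6×10^5 cells/mL) infected with 100-300 CCID₅₀ virus; serial fivefold compound dilutions added at start, triplicate wells, mock-infected set in parallel. Viability read by MTT reduction at 540 and 690 nm after 5 days; median OD of three wells; EC₅₀ = concentration inhibiting virus-induced syncytium formation by 50%.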

[4] = Cytotoxicity in mock-infected human MT4 cells assessed as reduction in cell viability by MTT assay; format: cell-based
Method in brief: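 Mock-infected MT-4 cells were run in parallel with the infected series: 6×10^5 cells/mL, serial fivefold compound dilutions, triplicate wells. MTT viability was read 5 days later at 540/690 nm from the median OD of three wells. CC₅₀ is the concentration cutting OD540 of mock-infected controls by 50%.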

[5] = Selectivity index, ratio of CC50 for mock-infected human MT4 cells to EC50 for antiviral activity against HIV1 3B infected in human MT4 cells; format: toxicity, cell-based; settings: mock-infected (CC50) and HIV1 3B infected (EC50)
Method in brief: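 SI is CC₅₀/EC₅₀. Both values come from parallel MTT readings on mock-infected and HIV-1 IIIB-infected (100-300 CCID₅₀) MT-4 cells, in triplicate wells with serial fivefold dilutions, read after 5 days.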

[6] = molecular target: Human immunodeficiency virus type 1 reverse transcriptase (Human immunodeficiency virus 1, UniProt Q72547); test: Inhibition of recombinant wild type HIV1 reverse transcriptase p66/p51 assessed as reduction in biotin-dUTP incorporation incubated for 40 mins using poly(rA) template and oligo(dT)16 primer by picogreen dye based spectrofluorometry
[7] = molecular target: Human immunodeficiency virus type 1 reverse transcriptase (Human immunodeficiency virus 1) (UniProt Q72547); test: Potency index, ratio of IC50 for nevirapine to IC50 for test compound for inhibition of recombinant wild type HIV1 reverse transcriptase p66/p51 incubated for 40 mins using poly(rA) template and oligo(dT)16 primer by picogreen dye based spectrofluorometry
[8] = system: Human immunodeficiency virus 1; test: Potency index, ratio of EC50 for nevirapine to EC50 for test compound for antiviral activity against HIV1 3B infected in human MT4 cells by MTT assay; format: functional

| Structure (SMILES) | EC50 [1] [µM] | EC50 [2] [µM] | EC50 [3] [µM] | CC50 [4] [µM] | selectivity ratio [5] | IC50 [6] [µM] | Ratio IC50 [7] | Ratio EC50 [8] |
| --- | --- | --- | --- | --- | --- | --- | --- | --- |
| Cc1cccc(C)c1Oc1cnc([N+](=O)[O-])c(Nc2ccc(C#N)cc2)c1 | 2.03 | > 347 | > 347 | > 347 | > 171 | – | – | – |
| Cc1cccc(C)c1Oc1cnc(N)c(Nc2ccc(C#N)cc2)c1 | 0.6 | > 378 | > 378 | > 378 | > 628 | 0.91 | – | – |
| COc1cccc(OC)c1Oc1cnc(N)c(Nc2ccc(C#N)cc2)c1 | 35.7 | > 345 | > 345 | > 345 | > 10 | 146 | – | – |
| Cc1cc(Br)c(Oc2cnc(N)c(Nc3ccc(C#N)cc3)c2)c(Br)c1 | 0.07 | > 264 | > 264 | > 264 | > 3800 | 0.05 | 45 | – |
| Cc1cc(C)c(Oc2cnc([N+](=O)[O-])c(Nc3ccc(C#N)cc3)c2)c(C)c1 | 0.29 | > 334 | > 334 | > 334 | > 1160 | – | – | – |
| COc1cccc(OC)c1Oc1cnc([N+](=O)[O-])c(Nc2ccc(C#N)cc2)c1 | > 319 | > 319 | – | > 319 | – | – | – | – |
| N#Cc1ccc(Nc2cc(Oc3c(Br)cc(Br)cc3Br)cnc2[N+](=O)[O-])cc1 | 0.79 | > 220 | > 220 | > 220 | > 277 | – | – | – |
| Cc1cc(C)c(Oc2cnc(N)c(Nc3ccc(C#N)cc3)c2)c(C)c1 | 0.14 | > 32.1 | > 32.1 | 32.1 | 227 | 0.09 | – | – |
| Cc1cc(Br)c(Oc2cnc([N+](=O)[O-])c(Nc3ccc(C#N)cc3)c2)c(Br)c1 | 0.05 | > 84.3 | > 84.3 | 84.3 | 1680 | 0.28 | – | – |
| Cc1cc(Br)cc(C)c1Oc1cnc([N+](=O)[O-])c(Nc2ccc(C#N)cc2)c1 | 4.41 | > 285 | > 285 | > 285 | > 64 | – | – | – |
| Cc1cc(Cl)cc(C)c1Oc1cnc(N)c(Nc2ccc(C#N)cc2)c1 | 0.37 | > 35.1 | > 35.1 | 35.1 | 95 | 0.31 | – | – |
| Cc1cn([C@H]2C[C@H](N=[N+]=[N-])[C@@H](CO)O2)c(=O)[nH]c1=O [ZIDOVUDINE] | 0.006 | – | – | > 7.48 | > 1290 | – | – | – |
| Cc1cc(C)c(Nc2cnc([N+](=O)[O-])c(Nc3ccc(C#N)cc3)c2)c(C)c1 | 0.04 | > 168 | > 168 | 168 | 3960 | 0.65 | – | 6 |
| N#Cc1ccc(Nc2cc(Oc3c(Cl)cc(Cl)cc3Cl)cnc2[N+](=O)[O-])cc1 | 0.31 | > 287 | > 287 | > 287 | > 924 | – | – | – |
| Cc1cccc(C)c1Nc1cnc([N+](=O)[O-])c(Nc2ccc(C#N)cc2)c1 | 1.06 | > 6.27 | > 6.27 | 6.27 | 6 | – | – | – |
| N#Cc1ccc(Nc2cc(Oc3c(F)cc(F)cc3F)cnc2[N+](=O)[O-])cc1 | 1.01 | > 324 | > 324 | > 324 | > 320 | – | – | – |
| Cc1cc(C#N)cc(C)c1Oc1cnc(N)c(Nc2ccc(C#N)cc2)c1 | 0.07 | > 39.5 | ≥ 11.5 | 39.5 | 577 | 0.17 | – | – |
| Cc1cc(Br)cc(C)c1Oc1cnc(N)c(Nc2ccc(C#N)cc2)c1 | 0.84 | > 26.7 | > 26.7 | 26.7 | 32 | 0.26 | – | – |
| Cc1ccnc2c1NC(=O)c1cccnc1N2C1CC1 [NEVIRAPINE] | – | – | > 15 | > 15 | – | – | – | – |
| Cc1cc(C#N)cc(C)c1Oc1cnc([N+](=O)[O-])c(Nc2ccc(C#N)cc2)c1 | 4.12 | > 324 | > 324 | > 324 | > 79 | – | – | – |
| N#Cc1ccc(Nc2cc(Oc3c(Br)cc(Br)cc3Br)cnc2N)cc1 | 0.5 | > 27.7 | > 27.7 | 27.7 | 55 | 0.17 | – | – |
| Cc1cc(Cl)cc(C)c1Oc1cnc([N+](=O)[O-])c(Nc2ccc(C#N)cc2)c1 | 1.41 | > 317 | > 317 | > 317 | > 171 | – | – | – |
| Cc1cc(C#N)cc(C)c1Oc1nc(Nc2ccc(C#N)cc2)nc(N)c1Br [ETRAVIRINE] | – | – | – | > 4.59 | – | – | – | – |
| O=C1Nc2ccc(Cl)cc2[C@@](C#CC2CC2)(C(F)(F)F)O1 [EFAVIRENZ] | – | – | – | > 6.34 | – | – | – | – |
| N#Cc1ccc(Nc2cc(Oc3c(Cl)cc(Cl)cc3Cl)cnc2N)cc1 | 0.26 | ≥ 57.7 | > 179 | 179 | 680 | 0.16 | – | – |
